Results taken from ChEMBL document CHEMBL4364291, “Benzylideneacetone Derivatives Inhibit Osteoclastogenesis and Activate Osteoblastogenesis Independently Based on Specific Structure-Activity Relationship” (J Med Chem, 2019).
The source made the active and inactive calls. The rule behind the calls is not given here.

What was measured:
[1] = Terminal half-life in ICR mouse at 2 mg/kg, iv measured up to 8 hrs by LC-MS/HPLC analysis; assay type: ADME, organism-based; conditions: in vivo, read-out: beta t1/2 (converted)
Procedure, shortened: (§1)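 Six-week-old male ICR mice (n = 3) were kept at 25 ± 2 °C on a 12 h light/dark cycle and dosed iv or po. Total plasma concentration (bound plus unbound) was plotted against time. Terminal T1/2 came from the elimination phase: a two-compartment fit for po dosing and a single-compartment fit for iv dosing.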

[2] = Terminal half-life in ICR mouse at 10 mg/kg, po administered via gavage measured up to 8 hrs by LC-MS/HPLC analysis; assay type: ADME, organism-based; conditions: in vivo, read-out: beta t1/2 (converted); procedure, shortened: as §1
[3] = Terminal half-life in ICR mouse at 50 mg/kg, po administered via gavage measured up to 8 hrs by LC-MS/HPLC analysis; assay type: ADME, organism-based; conditions: in vivo, read-out: beta t1/2 (converted); procedure, shortened: as §1
[4] = Cmax in ICR mouse at 10 mg/kg, po administered via gavage measured up to 8 hrs by LC-MS/HPLC analysis; assay type: ADME, organism-based; parameters: dose 10 mg/kg, route oral; conditions: in vivo
Procedure, shortened: (§2)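 Six-week-old male ICR mice, housed at 25 ± 2 °C, 60 ± 10% humidity, 12 h light/dark. Dosing was iv at 2 mg/kg or po at 10 and 50 mg/kg. Plasma concentrations were total, bound plus unbound. AUC∞ is from time zero to infinity. F = (AUCpo/AUCiv) × 100. Cmax and AUC∞ are mean ± SD of three mice.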

[5] = Cmax in ICR mouse at 50 mg/kg, po administered via gavage measured up to 8 hrs by LC-MS/HPLC analysis; assay type: ADME, organism-based; parameters: dose 50 mg/kg, route oral; conditions: in vivo; procedure, shortened: as §2
[6] = AUC (0 to infinity) in ICR mouse at 2 mg/kg, iv measured up to 8 hrs by LC-MS/HPLC analysis; assay type: ADME, organism-based; parameters: dose 2 mg/kg, time infinity, route intravenous; conditions: in vivo; procedure, shortened: as §2
[7] = AUC (0 to infinity) in ICR mouse at 10 mg/kg, po administered via gavage measured up to 8 hrs by LC-MS/HPLC analysis; assay type: ADME, organism-based; parameters: dose 10 mg/kg, route oral, time infinity; conditions: in vivo; procedure, shortened: as §2
[8] = system: MC3T3-E1; assay: Induction of osteoblast differentiation in mouse MC3T3-E1 cells co-cultured with C57BL/6 mouse bone marrow macrophages assessed as activation of ALP production at 10 uM measured on day 14 relative to control; assay type: functional
Procedure, shortened: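 MC3T3-E1 cells were cocultured with C57BL/6 BMM in differentiation factors for both cell types, with 10 μM compound, and grown for 21 d. ALP production was measured at 7, 14 and 21 d after coculture induction, relative to untreated cells.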

[9] = Inhibition of M-CSF/RANKL-induced osteoclast differentiation in C57BL/6 mouse bone marrow macrophage assessed as reduction in multinucleated TRAP+ cells incubated for 6 days with fresh media replacement on day 3 and measured on day 6 by TRAP staining-based microscopic analysis; assay type: functional, cell-based; conditions: C57BL/6, BMDM
Procedure, shortened: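 BMM came from femur and tibia marrow of 5–8-week-old male C57BL/6 mice and were purified over lymphocyte separation medium. Cells, 1 × 10^5 per well, were grown in α-MEM/10% FBS with M-CSF (60 ng/mL) and RANKL (150 ng/mL) for 6 d, medium changed day 3. Compound range was 0.01−100 μM. TRAP+ multinucleated cells were counted on day 6.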

[10] = AUC (0 to infinity) in ICR mouse at 50 mg/kg, po administered via gavage measured up to 8 hrs by LC-MS/HPLC analysis; assay type: ADME, organism-based; parameters: dose 50 mg/kg, time infinity, route oral; conditions: in vivo; procedure, shortened: as §2
[11] = system: MC3T3-E1; assay: Osteo-blastogenic activity in mouse MC3T3-E1 cells assessed as stimulation of ALP activity at 10 uM supplemented with fresh medium every 3 to 4 days and measured after 14 days relative to control; assay type: functional
Procedure, shortened: (§3)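 MC3T3-E1 subclone 4 osteoblastic cells were grown in α-MEM at 37 °C under 5% CO2 with compound present during differentiation. ALP activity was read 14 d after induction and expressed as % of untreated cells. Values are mean ± SD of three independent experiments.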

[12] = system: MC3T3-E1; assay: Osteo-blastogenic activity in mouse MC3T3-E1 cells assessed as stimulation of ALP activity at 50 uM supplemented with fresh medium every 3 to 4 days and measured after 14 days relative to control; assay type: functional; procedure, shortened: as §3
[13] = Oral bioavailability in ICR mouse at 10 mg/kg administered via gavage measured up to 8 hrs by LC-MS/HPLC analysis; assay type: ADME, organism-based; conditions: in vivo; procedure, shortened: as §2
[14] = Oral bioavailability in ICR mouse at 50 mg/kg administered via gavage measured up to 8 hrs by LC-MS/HPLC analysis; assay type: ADME, organism-based; conditions: in vivo; procedure, shortened: as §2
[15] = system: Mus musculus; assay: Antiosteoporotic activity in ddY mouse model of OVX-induced osteoporosis assessed as increase in femur bone mineral density at 10 mg/kg, po administered once daily via gavage for 4 weeks by microcomputed tomographic analysis; assay type: functional, organism-based
Procedure, shortened: (§4)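 Female ddY mice were ovariectomized. Oral gavage began 1 week after surgery and ran once daily for 28 d. Vehicle was 300 μL PBS containing 0.5% (v/v) DMSO, also given to sham and OVX controls. Mice were then euthanized and femur and tibia fixed for CT imaging. Values are mean ± SD of four mice.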

[16] = system: Mus musculus; assay: Antiosteoporotic activity in ddY mouse model of OVX-induced osteoporosis assessed as increase in ratio of bone volume/trabecular volume in femur bone at 10 mg/kg, po administered once daily via gavage for 4 weeks by microcomputed tomographic analysis; assay type: functional, organism-based; procedure, shortened: as §4
[17] = system: Mus musculus; assay: Antiosteoporotic activity in ddY mouse model of OVX-induced osteoporosis assessed as increase in cross-sectional thickness in femur bone at 10 mg/kg, po administered once daily via gavage for 4 weeks by microcomputed tomographic analysis; assay type: functional, organism-based; procedure, shortened: as §4
[18] = system: Mus musculus; assay: Antiosteoporotic activity in ddY mouse model of OVX-induced osteoporosis assessed as increase in trabecular number in femur bone at 10 mg/kg, po administered once daily via gavage for 4 weeks by microcomputed tomographic analysis; assay type: functional, organism-based; procedure, shortened: as §4
[19] = system: Mus musculus; assay: Antiosteoporotic activity in ddY mouse model of OVX-induced osteoporosis assessed as increase in trabecular thickness in femur bone at 10 mg/kg, po administered once daily via gavage for 4 weeks by microcomputed tomographic analysis; assay type: functional, organism-based; procedure, shortened: as §4
[20] = system: Mus musculus; assay: Antiosteoporotic activity in ddY mouse model of OVX-induced osteoporosis assessed as reduction in trabecular separation in femur bone at 10 mg/kg, po administered once daily via gavage for 4 weeks by microcomputed tomographic analysis; assay type: functional, organism-based; procedure, shortened: as §4
[21] = system: Mus musculus; assay: Antiosteoporotic activity in ddY mouse model of OVX-induced osteoporosis assessed as increase in new bone volume in femur bone at 10 mg/kg, po administered once daily via gavage for 4 weeks by microcomputed tomographic analysis; assay type: functional, organism-based; procedure, shortened: as §4
[22] = Cytotoxicity against human HaCaT cells after 24 hrs by MTT assay; assay type: cell-based; conditions: read-out: LD50
Procedure, shortened: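 Cells were maintained in DMEM at 37 °C under 5% CO2. Growth and survival were estimated by MTT assay, and the value is reported as LD50.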

[23] = Cytotoxicity against mouse RAW264.7 cells after 24 hrs by MTT assay; assay type: cell-based; conditions: read-out: LD50
Procedure, shortened: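 RAW264.7 macrophages (preosteoclast line) were kept in DMEM at 37 °C under 5% CO2 and tested without RANKL. MTT read-out of growth and survival, expressed as LD50.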

[24] = Toxicity in ddY mouse model of OVX-induced osteoporosis assessed as increase in body weight at 10 mg/kg, po administered once daily via gavage for 4 weeks measured 5 weeks post OVX-challenge; assay type: organism-based; conditions: in vivo, 840 h
Procedure, shortened: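 Dosing of ddY mice began one week after ovariectomy: compound in 300 μL of 0.5% (v/v) DMSO-containing PBS by gavage once daily for 28 d. OVX and sham controls received vehicle. Body weight was compared with sham control 5 weeks after OVX.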

Compound	half-life [1]	half-life [2]	half-life [3]	Cmax [4]	Cmax [5]	AUC(0-inf) [6]	AUC(0-inf) [7]	IC50 [9]	AUC(0-inf) [10]	Activity [11]	Activity [12]	bioavailability [13]	bioavailability [14]	Activity [15]	Activity [16]	Activity [17]	Activity [18]	Activity [19]	Activity [20]	Activity [21]	other results
CC(=O)/C=C/c1ccc(O)c(O)c1	0.4 h	2.1 h	3.1 h	200 nM	1100 nM	0.039 µM·h	0.14 µM·h	7.8 µM	0.66 µM·h	120%	280%	66%	76%	Active	Active	Active	Active	Active	Active	Active	Activity [8]: 110%; CC50 at 24 h [22]: 3500 µM; CC50 at 24 h [23]: 500 µM; Activity [24]: Toxic
COc1ccc(/C=C/C(C)=O)cc1O	1 h	1.2 h	2.2 h	160 nM	880 nM	0.1 µM·h	0.14 µM·h	0.11 µM	0.72 µM·h	100%	180%	26%	29%	Active	Active	Active	Active	Active	Active	Active	CC50 at 24 h [23]: > 5000 µM; Activity [24]: Toxic
